Assay results reported in ChEMBL document CHEMBL1149447, “Synthesis of 2,5-thiazole butanoic acids as potent and selective alpha(v)beta3 integrin receptor antagonists with improved oral pharmacokinetic properties” (Bioorg Med Chem Lett, 2006).

Tests used:
Integrin alpha-V/beta-3 = Integrin alpha-V/beta-3 (Homo sapiens, UniProt P05106+P06756); experiment: Inhibition of Integrin alphaV Beta3 receptor by solid-phase receptor binding assay; format: protein-complex assay
[1] = Volume of distribution in rat; format: ADME, organism-based; details: in vivo, read-out: Vdss
How it was run: (§1)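 Rats were given the compound both orally and intravenously. Oral and IV AUC are each normalized to dose (µg h/ml per mg/kg). The same rat study also reports oral bioavailability (%F), half-life (h), Cmax (µg/mL), clearance (mL/min/kg) and terminal volume Vz (mL/kg).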

[2] = target: Integrin alpha-IIb/beta-3 (Homo sapiens, UniProt P05106+P08514); experiment: Inhibition of Integrin alphaIIb Beta3 receptor by solid-phase receptor binding assay; format: protein-complex assay
Sequence of Integrin alpha-IIb/beta-3 (P05106 27-788 limits assumed): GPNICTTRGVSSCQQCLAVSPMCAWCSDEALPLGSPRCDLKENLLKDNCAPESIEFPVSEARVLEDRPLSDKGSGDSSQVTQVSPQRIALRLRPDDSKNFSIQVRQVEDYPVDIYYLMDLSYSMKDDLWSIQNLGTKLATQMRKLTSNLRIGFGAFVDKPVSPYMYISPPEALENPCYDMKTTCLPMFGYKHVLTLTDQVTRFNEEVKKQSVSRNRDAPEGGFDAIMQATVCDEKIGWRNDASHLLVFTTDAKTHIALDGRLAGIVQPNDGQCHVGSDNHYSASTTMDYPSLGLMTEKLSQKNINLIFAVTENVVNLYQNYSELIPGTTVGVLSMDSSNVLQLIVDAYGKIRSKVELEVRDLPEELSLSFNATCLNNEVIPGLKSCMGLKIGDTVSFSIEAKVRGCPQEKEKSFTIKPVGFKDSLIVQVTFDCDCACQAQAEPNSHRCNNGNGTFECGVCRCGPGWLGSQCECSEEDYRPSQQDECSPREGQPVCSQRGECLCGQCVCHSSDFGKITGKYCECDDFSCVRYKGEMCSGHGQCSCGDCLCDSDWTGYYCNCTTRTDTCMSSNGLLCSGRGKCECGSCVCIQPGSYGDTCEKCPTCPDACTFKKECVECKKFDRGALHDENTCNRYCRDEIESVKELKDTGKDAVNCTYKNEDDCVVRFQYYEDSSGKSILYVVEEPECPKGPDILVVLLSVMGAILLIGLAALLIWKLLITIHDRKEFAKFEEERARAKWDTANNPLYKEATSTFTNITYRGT
Sequence of Integrin alpha-IIb/beta-3 (P08514 32-887 limits assumed): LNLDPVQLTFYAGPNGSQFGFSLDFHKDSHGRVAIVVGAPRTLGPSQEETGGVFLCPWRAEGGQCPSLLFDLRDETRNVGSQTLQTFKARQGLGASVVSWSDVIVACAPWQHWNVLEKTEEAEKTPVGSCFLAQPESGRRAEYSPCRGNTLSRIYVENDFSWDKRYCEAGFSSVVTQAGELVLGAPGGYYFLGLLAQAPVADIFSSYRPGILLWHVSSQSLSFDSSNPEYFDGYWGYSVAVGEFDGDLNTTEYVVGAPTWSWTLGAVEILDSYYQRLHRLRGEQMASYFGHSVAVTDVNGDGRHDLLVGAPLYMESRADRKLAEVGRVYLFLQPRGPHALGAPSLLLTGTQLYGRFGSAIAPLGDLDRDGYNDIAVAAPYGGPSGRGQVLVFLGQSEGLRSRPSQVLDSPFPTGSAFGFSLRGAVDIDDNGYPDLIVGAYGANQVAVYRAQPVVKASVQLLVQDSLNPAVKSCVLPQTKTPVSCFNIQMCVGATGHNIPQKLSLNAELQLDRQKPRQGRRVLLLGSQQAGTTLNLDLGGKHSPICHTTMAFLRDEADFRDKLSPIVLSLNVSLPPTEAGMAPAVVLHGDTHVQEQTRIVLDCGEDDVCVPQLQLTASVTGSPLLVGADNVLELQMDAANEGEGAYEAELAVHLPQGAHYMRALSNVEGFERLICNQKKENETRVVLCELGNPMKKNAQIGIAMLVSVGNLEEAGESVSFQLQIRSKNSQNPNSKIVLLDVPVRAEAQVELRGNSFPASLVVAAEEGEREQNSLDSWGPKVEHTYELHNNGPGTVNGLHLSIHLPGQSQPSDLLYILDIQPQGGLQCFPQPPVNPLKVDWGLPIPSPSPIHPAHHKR
Sequence of Integrin alpha-IIb/beta-3 (P08514 891-1039 limits assumed): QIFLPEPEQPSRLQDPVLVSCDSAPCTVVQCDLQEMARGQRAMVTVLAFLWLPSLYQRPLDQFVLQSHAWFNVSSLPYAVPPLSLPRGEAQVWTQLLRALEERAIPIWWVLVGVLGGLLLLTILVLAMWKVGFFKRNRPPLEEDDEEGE

Integrin alpha-V/beta-6 = Integrin alpha-V/beta-6 (Homo sapiens, UniProt P06756+P18564); experiment: Inhibition of Integrin alphaV Beta6 receptor in HT29 cells by solid-phase receptor binding assay; format: cell-based, HT-29
Sequence of Integrin alpha-V/beta-6 (P06756 31-889 limits assumed): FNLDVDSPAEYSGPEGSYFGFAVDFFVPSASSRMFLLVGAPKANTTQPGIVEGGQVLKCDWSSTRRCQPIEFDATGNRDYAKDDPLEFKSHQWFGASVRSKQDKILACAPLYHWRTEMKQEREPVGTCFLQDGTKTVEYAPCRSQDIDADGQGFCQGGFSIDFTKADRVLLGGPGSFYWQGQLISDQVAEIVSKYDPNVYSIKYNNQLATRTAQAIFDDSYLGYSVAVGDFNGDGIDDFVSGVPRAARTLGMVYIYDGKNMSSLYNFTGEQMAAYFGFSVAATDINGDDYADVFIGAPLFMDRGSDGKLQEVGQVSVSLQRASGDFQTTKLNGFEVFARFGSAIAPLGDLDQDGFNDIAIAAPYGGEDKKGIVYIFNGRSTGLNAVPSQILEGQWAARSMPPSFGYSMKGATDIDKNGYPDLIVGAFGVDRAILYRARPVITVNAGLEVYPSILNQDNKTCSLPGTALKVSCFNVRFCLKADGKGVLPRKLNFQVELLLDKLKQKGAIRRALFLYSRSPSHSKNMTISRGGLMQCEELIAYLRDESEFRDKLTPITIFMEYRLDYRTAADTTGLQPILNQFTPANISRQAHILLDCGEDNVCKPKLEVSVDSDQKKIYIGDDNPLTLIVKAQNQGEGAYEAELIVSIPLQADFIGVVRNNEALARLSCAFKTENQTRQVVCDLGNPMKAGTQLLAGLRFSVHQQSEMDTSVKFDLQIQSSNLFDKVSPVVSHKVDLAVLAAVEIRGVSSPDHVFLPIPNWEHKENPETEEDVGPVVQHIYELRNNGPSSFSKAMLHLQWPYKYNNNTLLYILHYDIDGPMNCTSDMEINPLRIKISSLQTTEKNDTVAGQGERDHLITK
Sequence of Integrin alpha-V/beta-6 (P06756 891-1048 limits assumed): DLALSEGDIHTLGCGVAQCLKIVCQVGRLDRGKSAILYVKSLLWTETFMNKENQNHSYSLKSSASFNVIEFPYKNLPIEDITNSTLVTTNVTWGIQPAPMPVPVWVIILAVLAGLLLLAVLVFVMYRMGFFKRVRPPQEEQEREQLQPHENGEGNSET
Sequence of Integrin alpha-V/beta-6 (P18564 22-788 limits assumed): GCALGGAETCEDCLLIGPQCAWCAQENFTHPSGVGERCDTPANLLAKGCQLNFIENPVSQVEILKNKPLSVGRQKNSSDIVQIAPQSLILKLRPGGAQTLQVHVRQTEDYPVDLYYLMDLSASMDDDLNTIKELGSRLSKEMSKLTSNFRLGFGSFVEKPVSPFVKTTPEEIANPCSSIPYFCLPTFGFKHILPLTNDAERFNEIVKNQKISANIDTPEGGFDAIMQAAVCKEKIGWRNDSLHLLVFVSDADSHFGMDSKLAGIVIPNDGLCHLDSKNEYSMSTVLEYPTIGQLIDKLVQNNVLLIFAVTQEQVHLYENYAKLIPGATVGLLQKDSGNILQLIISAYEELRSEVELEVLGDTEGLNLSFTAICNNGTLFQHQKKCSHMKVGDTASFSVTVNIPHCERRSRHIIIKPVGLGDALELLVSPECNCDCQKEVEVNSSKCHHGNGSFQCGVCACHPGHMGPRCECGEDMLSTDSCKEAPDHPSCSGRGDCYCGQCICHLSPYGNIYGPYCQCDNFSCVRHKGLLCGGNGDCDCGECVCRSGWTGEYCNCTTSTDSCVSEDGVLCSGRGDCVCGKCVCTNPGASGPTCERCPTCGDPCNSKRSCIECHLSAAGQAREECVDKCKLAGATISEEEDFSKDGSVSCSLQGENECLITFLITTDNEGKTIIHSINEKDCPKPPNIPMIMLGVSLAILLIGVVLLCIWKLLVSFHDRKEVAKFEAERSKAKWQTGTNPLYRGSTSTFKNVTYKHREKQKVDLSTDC

[3] = Bioavailability in rat; format: ADME, organism-based; details: in vivo; how it was run: as §1
[4] = Half life in rat; format: ADME, organism-based; details: in vivo; how it was run: as §1
Rattus norvegicus [5] = experiment: AUC/dose(mg/kg) in orally dosed rat; format: ADME, organism-based, Plasma; details: in vivo, po; how it was run: as §1
Rattus norvegicus [6] = experiment: AUC/dose(mg/kg) in iv dosed rat; format: ADME, organism-based, Plasma; details: in vivo; how it was run: as §1
[7] = Cmax in rat; format: ADME, organism-based; details: in vivo; how it was run: as §1
[8] = Clearance in rat; format: ADME, organism-based; details: in vivo; how it was run: as §1
[9] = Bioavailability in dog; format: ADME, organism-based, Canis lupus familiaris; details: in vivo
[10] = Half life in dog; format: ADME, organism-based, Canis lupus familiaris; details: in vivo
[11] = Bioavailability in cynomonkey; format: ADME, organism-based, Macaca fascicularis; details: cynomolgus monkey, in vivo
[12] = Half life in cynomonkey; format: ADME, organism-based, Macaca fascicularis; details: cynomolgus monkey, in vivo

Sequence of Integrin alpha-V/beta-3 (P05106 27-788 limits assumed): as the sequence (P05106 27-788 limits assumed) above
Sequence of Integrin alpha-V/beta-3 (P06756 31-889 limits assumed): as the sequence (P06756 31-889 limits assumed) above
Sequence of Integrin alpha-V/beta-3 (P06756 891-1048 limits assumed): as the sequence (P06756 891-1048 limits assumed) above

IC50 (Integrin alpha-V/beta-3) [nM] | Vd [1] [L/kg] | IC50 [2] [nM] | IC50 (Integrin alpha-V/beta-6) [nM] | bioavailability [3] [%] | half-life [4] [h] | AUC/dose (Rattus norvegicus [5]) [µg·h/mL] | AUC/dose (Rattus norvegicus [6]) [µg·h/mL] | Cmax [7] [ng/mL] | clearance [8] [mL/min/kg] | SMILES | other results
3.73 |  |  |  |  |  |  |  |  |  | COc1ccc(C(CC(=O)O)Cc2csc(CCCCNc3cc(N4CCSCC4)ccn3)n2)cn1 (configuration not stated) | 
2.17 | 1.29 | 405 | 3260 | 95 | 4.3 | 1.8 | 1.9 | 9100 | 9 | COc1ccc(C(CC(=O)O)Cc2csc(CCCc3ccc4c(n3)NCCC4)n2)cc1F (configuration not stated) | 
1.26 |  |  |  |  |  |  |  |  |  | O=C(O)C[C@H](Cc1csc(CCCCNc2cc(N3CCCC3)ccn2)n1)c1ccc2c(c1)OCO2 | 
1.54 | 2.04 | 350 | 1740 | 98 | 6.1 | 2.2 | 2.2 | 6100 | 7.3 | COc1cc(OC)cc(C(CC(=O)O)Cc2csc(CCCc3ccc4c(n3)NCCC4)n2)c1 (configuration not stated) | 
0.61 |  |  |  |  |  |  |  |  |  | CN1CCNc2nc(CCCc3nc(CC(CC(=O)O)c4ccc5c(c4)OCO5)cs3)ccc21 (configuration not stated) | 
1.2 | 2.68 |  | 841 | 90 | 7.1 | 1.7 | 1.9 | 3000 | 8.7 | COCc1ncc(C(CC(=O)O)Cc2csc(CCCc3ccc4c(n3)NCCC4)n2)s1 (configuration not stated) | 
2.8 |  | 559 | 1310 |  |  |  |  |  |  | O=C(O)CC(Cc1csc(CCCc2ccc3c(n2)NCCC3)n1)c1cccc(F)c1 (configuration not stated) | 
1.22 | 1.02 |  | 313 | > 100 | 3.4 | 2.5 | 2.4 | 22000 | 6.8 | O=C(O)CC(Cc1csc(CCCc2ccc3c(n2)NCCC3)n1)c1cnc(C2CC2)s1 (configuration not stated) | 

Continued, compound first:

SMILES | IC50 (Integrin alpha-V/beta-3) [nM] | Vd [1] [L/kg] | IC50 [2] [nM] | IC50 (Integrin alpha-V/beta-6) [nM] | bioavailability [3] [%] | half-life [4] [h] | AUC/dose (Rattus norvegicus [5]) [µg·h/mL] | AUC/dose (Rattus norvegicus [6]) [µg·h/mL] | Cmax [7] [ng/mL] | clearance [8] [mL/min/kg] | other results
COc1ccc(C(CC(=O)O)Cc2csc(CCCCNc3cc(N4CCCC4)ccn3)n2)cn1 (configuration not stated) | 3 |  |  |  |  |  |  |  |  |  | 
O=C(O)C[C@H](Cc1csc(CCCCNc2cc(N3CCSCC3)ccn2)n1)c1ccc2c(c1)OCO2 | 1.7 |  |  |  |  |  |  |  |  |  | 
COc1ccc(C(CC(=O)O)Cc2csc(CCCc3ccc4c(n3)NCCC4)n2)cn1 (configuration not stated) | 1.23 | 2.95 |  | 1320 | > 100 | 6.3 | 1.6 | 1.4 | 6600 | 12.3 | 
Cc1ccc(C(CC(=O)O)Cc2csc(CCCc3ccc4c(n3)NCCC4)n2)cc1 (configuration not stated) | 11.1 |  | 2000 | 5060 |  |  |  |  |  |  | 
Cc1nc2cc(C(CC(=O)O)Cc3csc(CCCc4ccc5c(n4)NCCC5)n3)ccc2s1 (configuration not stated) | 2.82 |  | 95.1 | > 10000 |  |  |  |  |  |  | 
O=C(O)C[C@H](Cc1csc(CCCc2ccc3c(n2)NCCC3)n1)c1ccc2c(c1)OCO2 |  |  |  |  |  |  |  |  |  |  | bioavailability [9]: 60%; half-life [10]: 13 h; bioavailability [11]: 64%; half-life [12]: 11.2 h
COc1ccc(C(CC(=O)O)Cc2csc(CCCc3ccc4c(n3)NCCN4C)n2)cn1 (configuration not stated) | 1.24 |  |  |  |  |  |  |  |  |  | 
O=C(O)CC(Cc1csc(CCCc2ccc3c(n2)NCCC3)n1)c1ccc2c(c1)OCO2 (configuration not stated) | 1.18 | 0.897 | 263 | 2390 | > 100 | 7 | 6.8 | 5.2 | 19600 | 3.3 | 
COc1ccc(C(CC(=O)O)Cc2csc(CCCCNc3cc(N4CCOCC4)ccn3)n2)cn1 (configuration not stated) | 3.54 |  |  |  |  |  |  |  |  |  | 
O=C(O)CC(Cc1csc(CCCc2ccc3c(n2)NCCC3)n1)c1ccc(Cl)cc1 (configuration not stated) | 3.81 |  | 636 | 2440 |  |  |  |  |  |  | 
O=C(O)CC(Cc1csc(CCCc2ccc3c(n2)NCCC3)n1)c1cnc(-c2ccccc2)s1 (configuration not stated) | 1.77 |  | 252 | 2670 |  |  |  |  |  |  | 
O=C(O)CC(Cc1csc(CCCc2ccc3c(n2)NCCC3)n1)c1cnc(-c2ccc(Cl)cc2)s1 (configuration not stated) | 2.09 |  | 559 | 4300 |  |  |  |  |  |  | 
O=C(O)C[C@H](Cc1csc(CCCCNc2cc(N3CCOCC3)ccn2)n1)c1ccc2c(c1)OCO2 | 1.56 |  |  |  |  |  |  |  |  |  | 
O=C(O)CC(Cc1csc(CCCc2ccc3c(n2)NCCC3)n1)c1ccc(F)c(F)c1 (configuration not stated) | 3.49 |  | 484 | 2120 |  |  |  |  |  |  | 
O=C(O)CC(Cc1nc(CCCc2ccc3c(n2)NCCC3)no1)c1ccc2c(c1)OCO2 (racemic) |  | 0.733 |  |  | 95 | 1.4 | 1.5 | 1.6 | 12000 | 10.9 | 
